Source: ChEMBL document CHEMBL4251593, “Nontoxic combretafuranone analogues with high in vitro antibacterial activity” (Eur J Med Chem, 2018)
Values after ≈ are worked out from the molar mass of the structure shown.

Key:
HepG2 [1] = assay: Induction of apoptosis in human HepG2 cells assessed as caspase 3/7 activity after 24 hrs by caspase-glo luminescent assay; assay type: cell-based; details: HepG2, 24 h
Summary of the method: (§1)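 Cells were seeded at 500 per well in their growth media and exposed to 12 concentrations from 40 µM to 1 nM, delivered from DMSO, in triplicate. After 24 h, caspase-3/7 activity was read by Caspase-Glo luminescence. Data were normalized and ED50 was fitted by variable-slope nonlinear regression.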

Klebsiella pneumoniae [2] = assay: Antibacterial activity against Klebsiella pneumoniae HK14368/08 clinical isolate after 24 hrs by microdilution assay; assay type: functional; details: HK14368/08, 24 h
PC-3 [3] = assay: Cytotoxicity against human PC3 cells assessed as reduction in cell viability after 48 hrs by ATPlite-based luminescent assay; details: PC-3, 48 h
Summary of the method: (§2)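 Cells were grown […] with 10% FBS, glutamax, NEAA and pen/strep at 37 °C, 5% CO2. Media were DMEM for RPE-1, HepG2 and BJ (BJ plus 10 ng/ml bFGF), F-12K for PC3, and IMDM for K562/HL-60. Cells were seeded at 500 per well and dosed from DMSO at 12 concentrations, 40 µM to 1 nM, in triplicate. After 48 h, intracellular ATP was read by luminescence. ED50 was obtained by variable-slope nonlinear regression.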

Klebsiella pneumoniae [4] = assay: Antibacterial activity against Klebsiella pneumoniae HK14368/08 clinical isolate after 48 hrs by microdilution assay; assay type: functional; details: HK14368/08, 48 h
Klebsiella pneumoniae [5] = assay: Antibacterial activity against Klebsiella pneumoniae HK11750/08 clinical isolate after 24 hrs by microdilution assay; assay type: functional; details: HK11750/08, 24 h
Escherichia coli [6] = assay: Antibacterial activity against Escherichia coli ATCC 8739 after 48 hrs by microdilution assay; assay type: functional; details: ATCC 8739, 48 h
Summary of the method: (§3)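 Broth microdilution in Mueller-Hinton medium buffered to pH 7.4 (±0.2), with DMSO as diluent at no more than 2% final. Compounds were tested as 2-fold serial dilutions from 2000 to 0.488 µmol/l. The inoculum was 0.5 McFarland (1.5×10^8 cfu/ml). Plates were held at 37 °C and read visually at 24 and 48 h. MIC was taken as 95% growth inhibition versus control, determined twice in duplicate.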

[7] = tested on: Staphylococcus epidermidis; assay: Antibacterial activity against Staphylococcus epidermidis HK6966/08 clinical isolate after 48 hrs by microdilution assay; assay type: functional; details: HK6966/08, 48 h
BJ = assay: Cytotoxicity against human BJ cells assessed as reduction in cell viability after 48 hrs by ATPlite-based luminescent assay; summary of the method: as §2
Staphylococcus aureus [8] = assay: Antibacterial activity against methicillin-resistant Staphylococcus aureus HK5996/08 clinical isolate after 48 hrs by microdilution assay; assay type: functional; details: HK5996/08, 48 h
HL-60 [9] = assay: Induction of apoptosis in human HL60 cells assessed as caspase 3/7 activity after 24 hrs by caspase-glo luminescent assay; assay type: cell-based; details: HL-60, 24 h; summary of the method: as §1
Staphylococcus aureus [10] = assay: Antibacterial activity against Staphylococcus aureus ATCC 6538 after 48 hrs by microdilution assay; assay type: functional; details: ATCC 6538, 48 h
HL-60 [11] = assay: Cytotoxicity against human HL60 cells assessed as reduction in cell viability after 48 hrs by ATPlite-based luminescent assay; details: HL-60, 48 h; summary of the method: as §2
MCF7 = assay: Cytotoxicity against human MCF7 cells assessed as reduction in cell viability after 48 hrs by ATPlite-based luminescent assay; details: MCF7, 48 h
Klebsiella pneumoniae [12] = assay: Antibacterial activity against Klebsiella pneumoniae HK11750/08 clinical isolate after 48 hrs by microdilution assay; assay type: functional; details: HK11750/08, 48 h
Pseudomonas aeruginosa [13] = assay: Antibacterial activity against Pseudomonas aeruginosa ATCC 9027 after 48 hrs by microdilution assay; assay type: functional; details: ATCC 9027, 48 h; summary of the method: as §3
TERT-RPE1 [14] = assay: Induction of apoptosis in human RPE1 cells assessed as caspase 3/7 activity after 24 hrs by caspase-glo luminescent assay; assay type: cell-based; details: RPE-1, 24 h; summary of the method: as §1
PC-3 [15] = assay: Induction of apoptosis in human PC3 cells assessed as caspase 3/7 activity after 24 hrs by caspase-glo luminescent assay; assay type: cell-based; details: PC-3, 24 h; summary of the method: as §1
TERT-RPE1 [16] = assay: Cytotoxicity against human RPE1 cells assessed as reduction in cell viability after 48 hrs by ATPlite-based luminescent assay; details: RPE-1, 48 h; summary of the method: as §2
HepG2 [17] = assay: Cytotoxicity against human HepG2 cells assessed as reduction in cell viability after 48 hrs by ATPlite-based luminescent assay; details: HepG2, 48 h; summary of the method: as §2
K562 [18] = assay: Cytotoxicity against human K562 cells assessed as reduction in cell viability after 48 hrs by ATPlite-based luminescent assay; details: K562, 48 h; summary of the method: as §2
Staphylococcus aureus [19] = assay: Antibacterial activity against methicillin-resistant Staphylococcus aureus HK5996/08 clinical isolate after 24 hrs by microdilution assay; assay type: functional; details: HK5996/08, 24 h
[20] = tested on: Staphylococcus epidermidis; assay: Antibacterial activity against Staphylococcus epidermidis HK6966/08 clinical isolate after 24 hrs by microdilution assay; assay type: functional; details: HK6966/08, 24 h
Staphylococcus aureus [21] = assay: Antibacterial activity against Staphylococcus aureus ATCC 6538 after 24 hrs by microdilution assay; assay type: functional; details: ATCC 6538, 24 h
Enterococcus sp. [22] = assay: Antibacterial activity against Enterococcus sp. HK14365/08 clinical isolate after 24 hrs by microdilution assay; assay type: functional; details: HK14365/08, 24 h
Escherichia coli [23] = assay: Antibacterial activity against Escherichia coli ATCC 8739 after 24 hrs by microdilution assay; assay type: functional; details: ATCC 8739, 24 h; summary of the method: as §3
Pseudomonas aeruginosa [24] = assay: Antibacterial activity against Pseudomonas aeruginosa ATCC 9027 after 24 hrs by microdilution assay; assay type: functional; details: ATCC 9027, 24 h; summary of the method: as §3
Enterococcus sp. [25] = assay: Antibacterial activity against Enterococcus sp. HK14365/08 clinical isolate after 48 hrs by microdilution assay; assay type: functional; details: HK14365/08, 48 h
K562 [26] = assay: Induction of apoptosis in human K562 cells assessed as caspase 3/7 activity after 24 hrs by caspase-glo luminescent assay; assay type: cell-based; details: K562, 24 h; summary of the method: as §1

SMILES | IC50 (HepG2 [1]) [µM] | MIC95 (Klebsiella pneumoniae [2]) [µM] | IC50 (PC-3 [3]) [µM] | MIC95 (Klebsiella pneumoniae [4]) [µM] | MIC95 (Klebsiella pneumoniae [5]) [µM] | MIC95 (Escherichia coli [6]) [µM] | MIC95 [7] [µM] | IC50 (BJ) [µM] | MIC95 (Staphylococcus aureus [8]) [µM] | IC50 (HL-60 [9]) [µM] | MIC95 (Staphylococcus aureus [10]) [µM] | IC50 (HL-60 [11]) [µM] | IC50 (MCF7) [µM] | MIC95 (Klebsiella pneumoniae [12]) [µM] | MIC95 (Pseudomonas aeruginosa [13]) [µM] | IC50 (TERT-RPE1 [14]) [µM] | IC50 (PC-3 [15]) [µM] | IC50 (TERT-RPE1 [16]) [µM] | IC50 (HepG2 [17]) [µM] | IC50 (K562 [18]) [µM] | also measured
O=C1OCC(c2ccc3c(c2)OCO3)=C1c1ccc2c(c1)OCO2 | > 40 | > 125 | > 40 | > 125 | > 125 | > 125 | > 125 | > 40 | > 125 | > 40 | > 125 | 17.4 | > 40 | > 125 | > 125 | > 40 | > 40 | 35.5 | > 40 | 16 | MIC95 (Staphylococcus aureus [19]): > 125 µM; MIC95 [20]: > 125 µM; MIC95 (Staphylococcus aureus [21]): > 125 µM; MIC95 (Enterococcus sp. [22]): > 125 µM; MIC95 (Escherichia coli [23]): > 125 µM; MIC95 (Pseudomonas aeruginosa [24]): > 125 µM; MIC95 (Enterococcus sp. [25]): > 125 µM; IC50 (K562 [26]): > 40 µM
O=C1OCC(c2ccc(C(F)(F)F)cc2)=C1c1ccncc1 | > 40 | > 500 | > 40 | > 500 | > 500 | > 500 | 250 (≈ 76.3 µg/mL) | > 40 | 500 (≈ 153 µg/mL) | > 40 | > 500 | > 40 | > 40 | > 500 | > 500 | > 40 | > 40 | > 40 | > 40 | > 40 | MIC95 (Staphylococcus aureus [19]): 500 µM (≈ 153 µg/mL); MIC95 [20]: 250 µM (≈ 76.3 µg/mL); MIC95 (Staphylococcus aureus [21]): > 500 µM; MIC95 (Enterococcus sp. [22]): > 500 µM; MIC95 (Escherichia coli [23]): > 500 µM; MIC95 (Pseudomonas aeruginosa [24]): > 500 µM; MIC95 (Enterococcus sp. [25]): > 500 µM; IC50 (K562 [26]): > 40 µM
Cc1ccc(C2=C(c3cccc(C(F)(F)F)c3)C(=O)OC2)cc1 | > 40 | > 500 | > 40 | > 500 | > 500 | > 500 | 15.6 (≈ 4.97 µg/mL) | > 40 | 31.2 (≈ 9.95 µg/mL) | 2.66 | 31.2 (≈ 9.95 µg/mL) | 0.66 | 19.1 | > 500 | > 500 | > 40 | > 40 | 1.33 | > 40 | 0.29 | MIC95 (Staphylococcus aureus [19]): 31.2 µM (≈ 9.95 µg/mL); MIC95 [20]: 15.6 µM (≈ 4.97 µg/mL); MIC95 (Staphylococcus aureus [21]): 31.2 µM (≈ 9.95 µg/mL); MIC95 (Enterococcus sp. [22]): > 500 µM; MIC95 (Escherichia coli [23]): > 500 µM; MIC95 (Pseudomonas aeruginosa [24]): > 500 µM; MIC95 (Enterococcus sp. [25]): > 500 µM; IC50 (K562 [26]): 0.31 µM
O=C1OCC(c2ccccc2)=C1c1cccc(C(F)(F)F)c1 | > 40 | > 500 | > 40 | > 500 | > 500 | > 500 | 31.2 (≈ 9.51 µg/mL) | > 40 | 62.5 (≈ 19 µg/mL) | > 40 | 15.6 (≈ 4.75 µg/mL) | > 40 | > 40 | > 500 | > 500 | > 40 | > 40 | > 40 | > 40 | > 40 | MIC95 (Staphylococcus aureus [19]): 62.5 µM (≈ 19 µg/mL); MIC95 [20]: 31.2 µM (≈ 9.51 µg/mL); MIC95 (Staphylococcus aureus [21]): 15.6 µM (≈ 4.75 µg/mL); MIC95 (Enterococcus sp. [22]): > 500 µM; MIC95 (Escherichia coli [23]): > 500 µM; MIC95 (Pseudomonas aeruginosa [24]): > 500 µM; MIC95 (Enterococcus sp. [25]): > 500 µM; IC50 (K562 [26]): > 40 µM
COc1ccc(C2=C(c3c(Cl)cccc3Cl)C(=O)OC2)cc1 | > 40 | > 500 | > 40 | > 500 | > 500 | > 500 | 250 (≈ 83.8 µg/mL) | > 40 | > 500 | 12.5 | 125 (≈ 41.9 µg/mL) | 15.1 | > 40 | > 500 | > 500 | > 40 | > 40 | > 40 | > 40 | 14.4 | MIC95 (Staphylococcus aureus [19]): > 500 µM; MIC95 [20]: 125 µM (≈ 41.9 µg/mL); MIC95 (Staphylococcus aureus [21]): 62.5 µM (≈ 20.9 µg/mL); MIC95 (Enterococcus sp. [22]): > 500 µM; MIC95 (Escherichia coli [23]): > 500 µM; MIC95 (Pseudomonas aeruginosa [24]): > 500 µM; MIC95 (Enterococcus sp. [25]): > 500 µM; IC50 (K562 [26]): 16.2 µM
COc1ccc(C2=C(c3ccc(OC)c(OC)c3)COC2=O)cc1 | > 40 | > 125 | 15.9 | > 125 | > 125 | > 125 | > 125 | > 40 | > 125 | > 40 | > 125 | > 40 | > 40 | > 125 | > 125 | > 40 | > 40 | > 40 | > 40 | > 40 | MIC95 (Staphylococcus aureus [19]): > 125 µM; MIC95 [20]: > 125 µM; MIC95 (Staphylococcus aureus [21]): > 125 µM; MIC95 (Enterococcus sp. [22]): > 125 µM; MIC95 (Escherichia coli [23]): > 125 µM; MIC95 (Pseudomonas aeruginosa [24]): > 125 µM; MIC95 (Enterococcus sp. [25]): > 125 µM; IC50 (K562 [26]): > 40 µM
